Compound activity from PubChem.
MLL AF4-AF9 inh – inhibitors of human MLL-AF4/AF9 interaction; AlphaScreen, biotin-AF4 peptide binding to FLAG-AF9; inhibition, % at 10 µM; AID 651704; 350,000 tested, 0.47% active;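 active means every replicate reaching a set inhibition limit, whatever the replicate mean, cut at about 25% in these data; inconclusive means mean inhibition reaches that limit but some replicates miss it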
FN deposit inh – fibronectin deposition inhibition; AID 743247; inhibition, % at 12.6 µM; AH1F fibroblasts, Alexa488-fibronectin deposition fluorescence, overnight; 350,000 tested, 0.086% active;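 active means mean inhibition across replicates of 30% or more, regardless of how many single replicates reach that level; inconclusive means mean under 30% yet at least half of replicates reach 30%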
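Assay system: AH1F fibroblasts / Quantity: 10000 cells per well / Medium: DMEM plus 2% serum, read in PBS / Reagent: labelled fibronectin 24 nM / Dosing: single dose, pinned / Times: 1 h cell attachment, overnight exposure to compound and label / Signal: fluorescence, ex 485 nm, em 525 nm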
FGF22 binding – binders of recombinant human FGF22 by thermal shift | activity (Tm shift, normalised), % at 9.99 µM | SYPRO orange fluorescence; percent of sucrose octasulfate shift, DMSO zero | 340,000 tested, 1.5% active | AID 651658 | Q9HCT0;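 active means mean Tm shift, scaled 0 neutral to 100 positive control, at about 1.3% or above, every replicate too, limit read from the data; inconclusive means no clear call, values can overlap the other calls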
Target sequence (Q9HCT0 whole entry, looked up): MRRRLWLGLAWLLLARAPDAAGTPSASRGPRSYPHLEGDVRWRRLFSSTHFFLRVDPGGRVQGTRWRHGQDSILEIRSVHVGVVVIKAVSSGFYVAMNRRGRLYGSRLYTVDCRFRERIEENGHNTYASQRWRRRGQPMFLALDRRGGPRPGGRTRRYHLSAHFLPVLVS
ARNT-TACC3 inh – disrupts binding between human ARNT and TACC3 | AID 623870 | AlphaScreen His-ARNT PAS-B/GST-TACC3 binding, luminescence; TACC3 fragment carries E629A point mutation | 390,000 tested, 0.66% active | inhibition, % at 9.99 µM;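 active means mean inhibition of replicates at least 50% and at least half of replicates each reaching 50%; inconclusive means half or more replicates reach 50% but mean below 50%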
PDI inh – inhibitors of human protein disulfide isomerase. inhibition, % at 10 µM. AID 588391. P07237. PDI insulin aggregation turbidity, A650, 90 min. 350,000 tested, 0.052% active;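 active means mean inhibition across replicates of 30% or more, whatever share of single replicates reach that level; inconclusive means mean inhibition below 30% while every single replicate reaches 30%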
Target sequence (P07237 whole entry, looked up): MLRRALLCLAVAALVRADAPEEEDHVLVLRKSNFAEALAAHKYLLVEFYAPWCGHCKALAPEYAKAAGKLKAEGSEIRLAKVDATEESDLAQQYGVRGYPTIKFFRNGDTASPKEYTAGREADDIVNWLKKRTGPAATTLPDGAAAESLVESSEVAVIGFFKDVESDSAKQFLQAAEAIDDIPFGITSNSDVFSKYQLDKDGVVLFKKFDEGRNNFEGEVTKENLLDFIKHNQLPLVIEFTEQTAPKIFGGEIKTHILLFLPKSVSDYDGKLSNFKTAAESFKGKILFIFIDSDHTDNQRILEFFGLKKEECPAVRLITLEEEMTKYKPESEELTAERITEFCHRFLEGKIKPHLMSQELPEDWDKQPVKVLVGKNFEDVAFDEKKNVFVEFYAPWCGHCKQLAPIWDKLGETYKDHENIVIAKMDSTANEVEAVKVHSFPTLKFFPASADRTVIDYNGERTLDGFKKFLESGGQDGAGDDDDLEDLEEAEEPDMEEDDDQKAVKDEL
ERp5 block – inhibitors of human ERp5 | ERp5 insulin aggregation, absorbance 650 nm, 90 min | 350,000 tested, 0.05% active | AID 651711 | Q15084 | inhibition, % at 9.99 µM;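 active means mean replicate inhibition above about 25%, with every replicate also reaching it, limit read from the data, passing the limit was not always enough; inconclusive means only one of those two criteria met; inactive means neither criterion met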
Alpha interfer – counter-screen: AlphaScreen signal interference | shares compounds with MLL AF4-AF9 inh | signal luminescence | AC50, µM (doses to about 12 µM) | 530 tested, 45% active; cut-off not given, nearly all actives have AC50 up to about 14 µM
A number is an active result; i = inactive; ? = inconclusive; nt = no result shown. Hits are enriched below; roughly 2.1% of the tested compounds scored in any of these assays.

SMILES	MLL AF4-AF9 inh	FN deposit inh	FGF22 binding	ARNT-TACC3 inh	PDI inh	ERp5 block	Alpha interfer
c1cc2c3c(cccc3c1)NC(c1ccc3c(c1)OCO3)N2	34	i	i	i	i	i	i
COCC#Cc1cnc2c(c1)C(=O)N([C@@H](C)CO)C[C@@H](C)[C@@H](CN(C)C(=O)NC1CCCC1)O2	i	i	i	i	nt	i	nt
Cc1cc(/C=N/n2c(COc3ccccc3C)nc3ccccc3c2=O)c(O)c([N+](=O)[O-])c1	32	i	i	i	i	i	i
CCCC#Cc1cnc2c(c1)C(=O)N([C@@H](C)CO)C[C@H](C)[C@@H](CN(C)C(=O)NC1CCCC1)O2	i	i	i	i	nt	i	nt
O=C(N/N=C/c1sc(N2CCCCC2)nc1-c1cccs1)C1CC1	i	i	i	i	i	i	i
COc1cc(OC)c2c(-c3ccccc3)cc(=O)oc2c1C(CCN1CCOCC1)c1ccc(N(C)C)cc1 (stereo not given)	39	i	i	i	i	i	i
CN1C(=O)c2cc(NC(=O)c3ccccc3)ccc2OC[C@H]2O[C@H](CC(=O)NCC3CC3)CC[C@@H]21	i	nt	i	i	nt	i	nt
O=C(Nc1cccnc1)c1cc(Br)c(Br)s1	i	i	i	i	i	i	nt
Nc1ccccc1Sc1ccccc1[N+](=O)[O-]	nt	i	nt	i	i	nt	nt
CCOc1cc(N2CCOCC2)c(OCC)cc1NC(=O)c1ccc2ccccc2n1	38	i	i	i	i	i	i
CN(C)c1cc2c3ccccc3n(C)c2cc1N	28	i	i	i	i	i	i
S=C(c1ccc(-c2cccc(Cl)c2)o1)N1CCCCC1	i	i	i	i	i	i	nt
O=C(O)c1ccccc1NS(=O)(=O)c1cccc(NS(=O)(=O)c2cc(Br)ccc2Br)c1	i	i	nt	i	i	i	nt
CCN(CC)c1ccc(N=Cc2cc(Br)ccc2O)cc1	46	i	i	nt	i	i	i
COc1ccc(Cc2noc(CN3CCN(c4ccc(Cl)cn4)CC3)n2)cc1OC	i	i	i	i	i	i	nt
COCC(=O)N1CC2(C1)CN(C(=O)Cc1ccccc1)[C@H](CO)c1c2c2ccc(OC)cc2n1C	i	nt	i	nt	nt	nt	nt
COc1ccc(NC(=O)N(C)C[C@@H]2Oc3cc(-c4cccc(C(=O)N(C)C)c4)ccc3S(=O)(=O)N([C@@H](C)CO)C[C@@H]2C)cc1	i	nt	i	i	nt	i	nt
N=C(N)c1ccc(/C=C/c2ccc(C(=N)N)cc2O)cc1	61	i	i	i	i	i	i
CN(C)C(=O)c1cccc(-c2ccc([C@@H]3[C@@H](C#N)N(C(=O)C4CCCC4)[C@@H]3CO)cc2)c1	i	i	nt	nt	nt	i	nt
COc1cccc(C(=O)Nc2ccc3c(c2)C(=O)N(C)C[C@@H](OC)[C@H](C)CN[C@@H](C)CO3)c1	i	i	i	i	nt	i	nt
C[C@H](C(=O)N(C)C[C@H]1OCc2ccccc2-c2ccccc2C(=O)N([C@H](C)CO)C[C@@H]1C)c1ccccc1	nt	i	nt	nt	nt	nt	nt
CNC[C@H]1Oc2ccc(NC(C)=O)cc2C(=O)N(C)C[C@H]1C	nt	i	nt	nt	nt	nt	nt
CN(C)c1ccc(C=c2c3ccccc3n3c2c2ccccc2[n+]3C)cc1	51	i	i	i	i	i	3.5µM
CCc1ccc(-c2nc(CSCC(=O)N3CCN(c4ncccn4)CC3)c(C)o2)cc1	i	i	i	i	i	i	i
COc1cc(OC)c2c(c1C(CCN1CCOCC1)c1ccc(N(C)C)cc1)OC(=O)CC2c1ccc(N(C)C)cc1 (stereo not given)	65	i	i	i	i	i	13µM
SMILES	MLL AF4-AF9 inh	FN deposit inh	FGF22 binding	ARNT-TACC3 inh	PDI inh	ERp5 block	Alpha interfer
COc1ccc(N2CCC(CNC(=S)Nc3ccc(C)cc3C)C2)cc1 (stereo not given)	?	i	i	i	i	i	i
CN(C)CC/C=C1\c2ccc(F)cc2Sc2cc(F)c(Cl)cc21	46	i	i	nt	i	i	i
Cc1oc(-c2cccc3ccccc23)nc1CN1CCN(c2ncnc3ccccc23)CC1	i	i	i	i	i	i	i
COc1ccc(S(=O)(=O)N(C)C[C@H]2OCc3cn(nn3)CCCC(=O)N([C@H](C)CO)C[C@H]2C)cc1	nt	i	nt	nt	nt	nt	nt
COc1cc(OC)c2c(-c3ccccc3)cc(=O)oc2c1C(CCN1CCCCC1)c1ccc2c(c1)OCO2 (stereo not given)	36	i	i	i	i	i	i
CN(CCc1ccccc1)C(=O)c1ccc(NC(=O)Cc2ccc(NC(=O)C3CCN(C(=O)C4CCCC4)CC3)cc2)cc1	33	i	i	i	i	i	i
O=C(c1ccc(-c2cc(O)c3ncccc3c2)cc1)N1CCNCC1	92	i	i	66	i	i	3.9µM
CNC(=O)C[C@@H]1CC[C@H]2[C@@H](COc3ccc(NC(=O)c4ccc5c(c4)OCO5)cc3C(=O)N2C)O1	nt	i	i	i	nt	nt	nt
Cc1ccc2nc(-c3ccc(NC(=S)NC4CC(C)(C)NC(C)(C)C4)cc3)sc2c1	45	i	43	i	i	i	i
COc1ccc(C#Cc2ccc3c(c2)[C@H]2[C@H](CCN2S(=O)(=O)c2ccccc2C)[C@H](CO)N3C)cc1	i	i	i	i	nt	i	nt
Cc1ccc(S(=O)(=O)NC(=O)Nc2ccc(N(C)C)cc2)cc1	35	i	i	i	i	i	i
O=C(NCCCN1CCCC1=O)C1CCN(S(=O)(=O)c2cccc(C(F)(F)F)c2)CC1	27	i	i	i	i	i	i
C[C@@H]1CCCCO[C@H](CN(C)S(=O)(=O)c2ccccc2)[C@H](C)CN([C@H](C)CO)C(=O)c2cc(NC(=O)C3CCCCC3)ccc2O1	i	i	nt	i	nt	i	nt
Cc1ccc(S(=O)(=O)NNC(=O)C2CCCCC2)cc1	i	i	i	i	i	i	nt
COc1ccccc1C(=O)NNC(=S)NC(=O)c1cc(OC)c(OC)c(OC)c1	i	i	i	i	i	i	nt
CN(C)CC/C=C1/c2ccc(F)cc2Sc2ccc(Cl)cc21	36	i	i	nt	i	i	i
S=C(c1ccc(-c2cccc(Cl)c2)o1)N1CCOCC1	29	nt	i	i	i	i	i
C[C@@H]1CN([C@H](C)CO)C(=O)c2cccc(NS(C)(=O)=O)c2O[C@@H]1CN(C)C(=O)Nc1ccc(F)cc1	i	i	i	i	nt	i	nt
CN(CCc1ccccc1)C(=O)c1ccc(NC(=O)Cc2ccc(NC(=O)C3CCCN(C(=O)C4CCCCC4)C3)cc2)cc1 (stereo not given)	i	i	i	i	i	i	nt
COc1ccc(S(=O)(=O)N(C)C[C@@H]2OCCCC[C@@H](C)Oc3ccc(NC(=O)NC4CCCCC4)cc3C(=O)N([C@H](C)CO)C[C@@H]2C)cc1	i	i	i	i	nt	i	nt
COCC#Cc1ccc2c(c1)O[C@@H](CN(C)C(=O)CN(C)C)[C@@H](C)CN([C@@H](C)CO)S2(=O)=O	i	i	i	i	nt	i	nt
CN(C)c1ccc(C=c2c3cc(O)ccc3n3c2cc(-c2ccccc2)[n+]3C)cc1	78	i	i	60	i	i	2.5µM
S=C(NN=C(c1ccccc1)c1ccccn1)N(Cc1ccccn1)Cc1ccccn1	53	i	i	66	i	i	8µM
COCCCNCC(O)COc1cccc2[nH]c(C)cc12 (stereo not given)	52	nt	1.4	i	i	i	i
